# From PubChem BioAssay
# Calls of active or inactive are those of the source.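 The calls were made as follows, unless noted: active = viability at or below 30% in both replicate assays; inconclusive = viability at or below 30% in just one of the two assays; inactive = the rest.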
# Legend:
# [1] = SK-BR-3 cell growth inhibitors, pilot screen, 24 h, human (AID 572;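 active = viability at or below 10% of carrier control in both of two separate runs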;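 also: compound exposure lasted between 18 and 24 h rather than exactly 24 h; 100% = carrier-treated control wells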); settings: SK-BR-3 viability, CellTiter-Glo luminescence, at 10 µM, stronger effect = lower value
# [2] = HUVEC growth inhibition – cell-based, human, primary screen (AID 575); settings: HUVEC proliferation, CellTiter-Glo luminescence, 72 h; at 10 µM; stronger effect = lower value;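 also: 100% = median of untreated cell wells with 0.1% DMSO on each plate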
# Summary of the method: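 Timing: 72 h treatment at 37 °C; material: HUVEC primary cells; technique: CellTiter-Glo luminescence measuring cellular ATP; controls: vehicle and MePR control wells; measure: percent of median DMSO-control luminescence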
# [3] = growth inhibitors of H69AR lung tumor, primary screen, human, duplicate replicates (AID 580;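 active = viability at or under a set limit in both replicates, limit being median viability minus 3 SD, cut at about 48% in these data, passing the limit was not always enough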;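 also: 100% = mean luminescence of untreated wells and 0% = no signal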); settings: H69AR lung tumor cells viability, ATP luminescence, 72 h; at 10 µM; stronger effect = lower value
# [4] = reversal of MRP1-mediated doxorubicin resistance, pilot screen, H69AR cells, doxorubicin co-treatment (AID 601;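 active = viability loss from added drug above about 55%, and viability with drug at most 40%, in both replicates, limit read from the data, passing the limit was not always enough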); settings: CellTiter-Glo, 72 h, at 10 µM; for differential viability (reversal): stronger effect = higher value
# [5] = 384-well plate pilot, post-Golgi transport modulator project, inhibition of yeast transport mutant growth (AID 636; in the data active = inhibition above about 31%); settings: absorbance 615 nm, about 18 h, stronger effect = higher value
# [6] = growth suppression of yeast trafficking mutant, preliminary HTS, modulators of trafficking downstream of Golgi apparatus project, 1536-format plate, OD 615 nm (AID 637; in the data active = inhibition above about 30%); settings: yeast transport mutant growth, absorbance 615 nm, 18 h; stronger effect = higher value
# [7] = H69AR cells + 2 uM doxorubicin, measured here: viability with 2 uM doxorubicin, stronger effect = lower value
# [8] = H69AR cells, compound alone cytotoxicity
SMILES,viability [1],viability [2],viability [3],differential viability (reversal) ([4]; H69AR cells + 2 uM doxorubicin),"viability [4, 7]","viability [4, 8]",inhibition [5],inhibition [6]
Cc1cc(Oc2ccc(Cl)cc2)nc(-c2ccccc2O)n1,98% (inactive),84.7% (inactive),93.9% (inactive),3.2% (inactive),90.7%,93.9%,2.73% (inactive),-7.38% (inactive)
CC1CCCC(C)N1C(=O)CSc1nnc(-c2cccs2)o1 (stereo not drawn),92% (inactive),106% (inactive),95.1% (inactive),-1.69% (inactive),96.8%,95.1%,0.54% (inactive),-3.09% (inactive)
CCCC(=O)n1nc(-c2ccc(OC)cc2)nc1N,101% (inactive),93.6% (inactive),105% (inactive),7% (inactive),98.3%,105%,-1.56% (inactive),5.74% (inactive)
c1ccc(-c2ccc(C(c3ccccc3)n3ccnc3)cc2)cc1 (stereo not drawn),140% (inactive),74.3% (inactive),63.3% (inactive),-2.76% (inactive),66%,63.3%,100% (active),100% (active)
Cc1ccc2c(c1)N(CC(=O)N1CCCCC1c1cccnc1)C(=O)CO2 (stereo not drawn),106% (inactive),99.8% (inactive),95% (inactive),-4.01% (inactive),99%,95%,-2.84% (inactive),-5.82% (inactive)
Cc1ccc2c(c1)CCCN2C(=O)c1ccc2c(c1)OCO2,48% (inactive),108% (inactive),101% (inactive),-8.85% (inactive),110%,101%,-8.63% (inactive),-6.18% (inactive)
C=CCc1ccccc1OCC(O)CNC(C)C (stereo not drawn),82% (inactive),70.1% (inactive),91.3% (inactive),-8.68% (inactive),100%,91.3%,-2.34% (inactive),1.67% (inactive)
O=C(c1ccc(Cl)cc1)N1CCCOC1,89% (inactive),113% (inactive),92% (inactive),7.33% (inactive),84.7%,92%,-8.11% (inactive),-1.27% (inactive)
O=c1[nH]c(N2CCCCC2)nc2c1CCCC2,95% (inactive),96.2% (inactive),95.8% (inactive),5.24% (inactive),90.5%,95.8%,-4.05% (inactive),15.3% (inactive)
c1ccc(Cc2nn3c(Cn4cnc5ccccc54)nnc3s2)cc1,128% (inactive),78.9% (inactive),85.8% (inactive),3.46% (inactive),82.3%,85.8%,-5.34% (inactive),-0.65% (inactive)
CCCCn1nnnc1NCc1cccs1,98% (inactive),97% (inactive),99.2% (inactive),14.4% (inactive),84.8%,99.2%,-6.49% (inactive),-0.33% (inactive)
NC(N)=NC(=O)c1nc(Cl)c(N)nc1N,117% (inactive),86.5% (inactive),91.2% (inactive),-4.34% (inactive),95.5%,91.2%,-2.34% (inactive),1.67% (inactive)
Fc1cccc(Nc2cc(-n3cccn3)ncn2)c1,95% (inactive),72.5% (inactive),89.6% (inactive),-4.63% (inactive),94.3%,89.6%,-7.81% (inactive),-4.76% (inactive)
Cc1occc1C(=O)Nc1ccc(S(=O)(=O)N2CCN(C)CC2)cc1,71% (inactive),89.2% (inactive),90.4% (inactive),5.85% (inactive),84.5%,90.4%,-3.01% (inactive),1.82% (inactive)
O=C(c1nn2cccnc2c1Cl)N1CCN(c2ccccc2)CC1,66% (inactive),102% (inactive),108% (inactive),10.1% (inactive),97.8%,108%,-6.99% (inactive),3.82% (inactive)
Cc1cc(C)c2nc(C(F)(F)F)nc(NCCCN3CCCC3=O)c2c1,113% (inactive),51.4% (inactive),83.7% (inactive),-9.04% (inactive),92.7%,83.7%,-4.38% (inactive),0.65% (inactive)
N#CCc1nc2c3c4c(sc3ncn2n1)CCCC4,112% (inactive),23.6% (active),86.4% (inactive),8.27% (inactive),78.1%,86.4%,-5.54% (inactive),0.36% (inactive)
CCCc1c(OCCCCc2nn[nH]n2)ccc(C(C)=O)c1O,77% (inactive),67% (inactive),84.4% (inactive),-20.6% (inactive),105%,84.4%,-1.56% (inactive),3% (inactive)

SMILES,viability [1],viability [2],viability [3],differential viability (reversal) ([4]; H69AR cells + 2 uM doxorubicin),"viability [4, 7]","viability [4, 8]",inhibition [5],inhibition [6]
Cc1c(NC(=O)CCc2ccc(S(=O)(=O)N3CCOCC3)cc2)c(=O)n(-c2ccccc2)n1C,93% (inactive),109% (inactive),100% (inactive),10.3% (inactive),89.8%,100%,-3.77% (inactive),-8.2% (inactive)
O=C(CSc1nnc(-c2ccc(Br)cc2)n1C1CCCCC1)N1CCCC1,64% (inactive),113% (inactive),80.2% (inactive),-6.92% (inactive),87.1%,80.2%,-6.58% (inactive),-2% (inactive)
Cc1cc(C(C)(C)C)cc(C)c1CC1=NCCN1,120% (inactive),86.3% (inactive),89.9% (inactive),7.59% (inactive),82.3%,89.9%,-2.73% (inactive),-4.5% (inactive)
CC1CCCCC1NC(=O)COc1ccc(-n2cnnn2)cc1 (stereo not drawn),100% (inactive),103% (inactive),101% (inactive),-0.38% (inactive),101%,101%,0% (inactive),0.73% (inactive)
CC1Oc2ccccc2N(CC(=O)NCc2cccs2)C1=O (stereo not drawn),77% (inactive),98.8% (inactive),108% (inactive),13.8% (inactive),94.5%,108%,-6.71% (inactive),-0.91% (inactive)
CN(C)CCCOC(=O)CCc1ccccc1,95% (inactive),126% (inactive),96.3% (inactive),2.46% (inactive),93.9%,96.3%,-4.73% (inactive),-7.09% (inactive)
CCn1c(SCC(N)=O)nnc1-c1ccc(S(=O)(=O)N2CCN(C)CC2)cc1,97% (inactive),105% (inactive),95.8% (inactive),9.21% (inactive),86.6%,95.8%,2.93% (inactive),6.73% (inactive)
COc1cccc(NC(=O)C2C3C=CC4(O3)C2C(=O)N(C(C)C)C4C(=O)NC2CCCCC2C)c1 (stereo not drawn),111% (inactive),105% (inactive),96.9% (inactive),8.79% (inactive),88.1%,96.9%,0.26% (inactive),-4.92% (inactive)
Cc1ccc(C)c(NS(=O)(=O)c2ccc(NC(=O)c3ccco3)cc2)c1,72% (inactive),78.5% (inactive),90.5% (inactive),-5.62% (inactive),96.1%,90.5%,-8.92% (inactive),-6.91% (inactive)
CCOC(=O)c1c(C(F)(F)C(F)(F)C(F)(F)C(F)(F)F)n[nH]c1C,63% (inactive),79.5% (inactive),76.8% (inactive),25.1% (inactive),51.7%,76.8%,-5.75% (inactive),4% (inactive)
COCc1[nH]nc2c1C(c1cc(OC)c(O)c(OC)c1)C(C#N)=C(N)O2 (stereo not drawn),98% (inactive),102% (inactive),93% (inactive),-2% (inactive),95%,93%,-10.3% (inactive),4.03% (inactive)
CC(C)(C)NCC(O)c1cc(O)cc(O)c1 (stereo not drawn),127% (inactive),109% (inactive),98.9% (inactive),7.49% (inactive),91.4%,98.9%,-2.73% (inactive),2.5% (inactive)
O=C(O)c1ccc(COc2c(F)c(F)c(F)c(F)c2F)o1,78% (inactive),106% (inactive),92.9% (inactive),-8.1% (inactive),101%,92.9%,0.14% (inactive),19.4% (inactive)
O=C(NC1CC1)c1ccc(S(=O)(=O)NCC2CCCCC2)cc1,112% (inactive),79.4% (inactive),102% (inactive),5.06% (inactive),97%,102%,-6.85% (inactive),-0.32% (inactive)
CC1CCc2c(sc3c2C2=NS(=O)(=O)CCN2C=N3)C1 (stereo not drawn),88.5% (inactive),107% (inactive),80.6% (inactive),-7.62% (inactive),88.2%,80.6%,-9.73% (inactive),3.81% (inactive)
CC(=O)Nc1nc2c(c3c1c(=O)oc1ccccc13)CC(C)CC2 (stereo not drawn),123% (inactive),85.1% (inactive),92.1% (inactive),4.96% (inactive),87.1%,92.1%,-1.04% (inactive),-2.79% (inactive)
O=C(O)CCNC(=O)c1ccccc1,84% (inactive),99.1% (inactive),98.7% (inactive),7.94% (inactive),90.7%,98.7%,2.47% (inactive),1.17% (inactive)
CCCCCCn1c(CN2CCCC(C)C2)nc2c1c(=O)n(C)c(=O)n2C (stereo not drawn),57% (inactive),111% (inactive),101% (inactive),7.51% (inactive),93.1%,101%,-7.12% (inactive),2.36% (inactive)
